This is an account of results in PMC5154386 (Journal of medicinal chemistry, 2015).

The structures appear in SMILES notation. Converted amounts (≈) assume the structure as drawn. A value given as a limit tells only on which side of the number the result lay.

Data set [1] has as its system A549 cell line. Put plainly: Mammalian cell cytotoxicity assay. Format: cell-based.
Data set [2] has as its system BEAS-2B cell line. Put plainly: Mammalian cell cytotoxicity assay. Format: cell-based.
Data set [3] deals with murine red blood cells (mRBCs). In words: Hemolytic assay. The class given is cell-based, mouse. The note with it: for hemolysis: at higher concentrations. Summed up:
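Hemolysis was measured on murine red blood cells exposed to the test compounds. Gramicidin, amphotericin B and the parent aminoglycoside were run as comparators.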

The test system of data set [4] is S. aureus NRS385 (USA 300) (VIII). In words: Antibacterial MIC determination. The class given is cell-based. Conditions: Staphylococcus aureus, NRS385|USA300. Summed up:
(§1)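 MICs in μg/mL against a panel of 11 Gram-positive strains (including MRSA strains and VRE) and six Gram-negative strains. The panel held strains both susceptible and resistant to the parent aminoglycoside, each coded by a roman numeral. Each determination was run at least in duplicate.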

The subject of data set [5] is S. aureus ATCC 29213 (V). Put plainly: Antibacterial MIC determination. The class given is cell-based. The note with it: Staphylococcus aureus, ATCC29213. In outline:
as §1

The subject of data set [6] is various yeast strains and filamentous fungi. Put plainly: Antifungal MIC, summary over the fungal strains tested. Format: cell-based, Candida and Aspergillus species. The note with it: for MIC values, range: range over the fungal strains tested; for MIC of sulfone relative to MIC of corresponding thioether: collection of fungal strains, generally.
For data set [7], the system named is C. albicans ATCC 64124 (strain B). In words: Time-kill assay. Conditions: for time-kill activity at subinhibitory concentration: 1/2 MIC, 24 h period; for time to complete fungal cell death: at MIC. Format: cell-based.
Data set [8] deals with various yeast strains (C. albicans). In words: In vitro combination study with POS, summary over yeast strains. Format: cell-based. The note with it: for lowering of the MIC value by POS: in combination with POS; for FICI values, range: with POS, all tested fungal strains (except 3d against strain A). In outline:
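Posaconazole was tested in combination with the test compound against yeast strains, both azole-resistant and azole-susceptible. FICI = (MIC of A in combination / MIC of A alone) + (MIC of B in combination / MIC of B alone). FICI ≤ 0.5 was scored synergy, 0.5 < FICI < 4 no interaction, and FICI ≥ 4 antagonism.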

Data set [9] relates to Aspergillus nidulans ATCC 38163 (H). Put plainly: Antifungal MIC determination. Format: cell-based. Conditions: Aspergillus nidulans (strain H).
The test system of data set [10] is C. albicans ATCC 10231 (strain A). In words: Spontaneous frequency of resistance. Format: cell-based.
Data set [11] deals with S. aureus NRS383 (USA 200) (VII). In words: Antibacterial MIC determination. Conditions: Staphylococcus aureus, NRS383|USA200. Format: cell-based. In outline: as §1
Data set [12] relates to MRSA (III). Put plainly: Antibacterial MIC determination. Format: cell-based. The note with it: Staphylococcus aureus. In outline:
as §1

Data set [13] concerns AAC(3), AAC(2′), and AAC(6′). Put plainly: TLC assessment of modification by AACs alone and together. The class given is biochemical. Conditions: for modification by three AACs used simultaneously (TLC): AAC(3), AAC(2′) and AAC(6′) simultaneously.
The conditions of data set [14]: cited from earlier work.
Data set [15] deals with Pythium insidiosum. The note with it: in vitro; cited from earlier work.
Data set [16] has as its system E. coli MC1061 (XIV). Put plainly: Antibacterial MIC determination. Format: cell-based. Conditions: Escherichia coli. In outline: as §1
The subject of data set [17] is K. pneumoniae ATCC 27736 (XV). In words: Antibacterial MIC determination. The class given is cell-based. The note with it: Klebsiella pneumoniae, ATCC27736. In outline:
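MIC in μg/mL against a panel of Gram-positive and Gram-negative strains that includes strains susceptible and resistant to the parent aminoglycoside; each determination done at least in duplicate.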

Data set [18] deals with tested Gram-positive bacteria. Put plainly: Antibacterial MIC, summary over the Gram-positive panel. Conditions: iv. The class given is cell-based. In outline: as §1
The test system of data set [19] is Gram-negative bacterial strains tested. In words: Antibacterial MIC, summary over the Gram-negative panel. Format: cell-based.
Setting [20] is: at 50× MIC, MIC as in combination with POS.

`CCCCCCCCSC[C@@H]1O[C@@H](O[C@@H]2[C@@H](O)[C@H](O[C@@H]3O[C@@H](CN)[C@H](O)[C@@H](O)[C@@H]3N)[C@@H](N)C[C@H]2N)[C@@H](O)[C@H](N)[C@H]1O` [Compound 3a]: the toxicity entry in data set [1] and in data set [2] was “little to no toxicity” each time. Further, the hemolysis entry in data set [3] was “little to no hemolysis”.
In general, MIC refers to the lowest concentration found to suppress growth. High values mean a need for much substance, low ones inhibition by little substance. With `CCCCCCCCCCSC[C@@H]1O[C@@H](O[C@@H]2[C@@H](O)[C@H](O[C@@H]3O[C@@H](CN)[C@H](O)[C@@H](O)[C@@H]3N)[C@@H](N)C[C@H]2N)[C@@H](O)[C@H](N)[C@H]1O` [Compound 3b], the toxicity result in data set [1] and in data set [2] was “little to no toxicity” each time. For the same compound, the MIC in data set [4] lay in the range of 32 to 64 µg/mL (≈ 50 to 100 µM); in data set [5], 16 to 32 µg/mL (≈ 25 to 50 µM). Also, in data set [3], the hemolysis result is reported as “little to no hemolysis”.
Consider `CCCCCCCCCCCCSC[C@@H]1O[C@@H](O[C@@H]2[C@@H](O)[C@H](O[C@@H]3O[C@@H](CN)[C@H](O)[C@@H](O)[C@@H]3N)[C@@H](N)C[C@H]2N)[C@@H](O)[C@H](N)[C@H]1O` [Compound 3c], for which, in data set [6], the “MIC values, range” value is at most 1.95 to 31.2 µg/mL. For the same compound, in data set [7], the “time-kill activity at subinhibitory concentration” value is on record as “fungistatic activity” and the “time to complete fungal cell death” value amounted to 24 h. In [8], the “lowering of the MIC value by POS” value is 4–16 fold and the “FICI values, range” value lay in the range of 0.07 to 0.31. Further, the “times better than KANB” value in [9] is given as 64 times. Moreover, the mRBCs lysed in data set [3] (50× MIC, MIC as in combination with POS) came to 60%. In [3] (setting [20]), the “less hemolytic than AmB” value is ~ 30% and the “less hemolytic than gramicidin” value was ~ 20%. In data set [10] (3c (8 μg/mL) and POS (0.25 μg/mL), 96 h incubation), the mutants is 24 colonies. In addition, the “spontaneous frequency rate of resistance” value in data set [10] (combination of 3c and POS) is reported as 2.4 × 10^−7.
With `CCCCCCCCCCCCCCSC[C@@H]1O[C@@H](O[C@@H]2[C@@H](O)[C@H](O[C@@H]3O[C@@H](CN)[C@H](O)[C@@H](O)[C@@H]3N)[C@@H](N)C[C@H]2N)[C@@H](O)[C@H](N)[C@H]1O` [Compound 3d], the “MIC values, range” value in [6] is at most 1.95 to 15.6 µg/mL. In addition, in data set [7], the “time-kill activity at subinhibitory concentration” value is reported as “fungistatic activity” and the “time to complete fungal cell death” value is 12 h. In addition, in [8], the “lowering of the MIC value by POS” value was 2–8 fold and the “FICI values, range” value was in the range of 0.07 to 0.31. In data set [11], the MIC lay in the range of 8 to 16 µg/mL (≈ 11.5 to 23 µM). In [12], this compound gave an MIC of 32 to 64 µg/mL (≈ 46 to 92 µM). In addition, the “modification by three AACs used simultaneously (TLC)” value in data set [13] was “only the 3-monoacetylated product was obtained”. Further, the MIC in data set [4] lay within 16 to 32 µg/mL (≈ 23 to 46 µM).
`CCCCCCCCCCCCCCCCSC[C@@H]1O[C@@H](O[C@@H]2[C@@H](O)[C@H](O[C@@H]3O[C@@H](CN)[C@H](O)[C@@H](O)[C@@H]3N)[C@@H](N)C[C@H]2N)[C@@H](O)[C@H](N)[C@H]1O` [Compound 3e]: the “MIC values, range” value in data set [6] was in the range of 1.95 to 3.9 µg/mL. In addition, the “times more effective than KANB” value in [6] (several of the tested yeast strains) is recorded as 32 times. Further, in data set [9], the “times better than FLC” value is 32 times and the “times better than KANB” value worked out at 64 times.
As to `CCCCCCCCCCCCS(=O)(=O)C[C@@H]1O[C@@H](O[C@@H]2[C@@H](O)[C@H](O[C@@H]3O[C@@H](CN)[C@H](O)[C@@H](O)[C@@H]3N)[C@@H](N)C[C@H]2N)[C@@H](O)[C@H](N)[C@H]1O` [Compound 4c], in data set [6], the “MIC of sulfone relative to MIC of corresponding thioether” value is recorded as at most 2 fold dilution.
Still for that read-out and setting: the value for `CCCCCCCCCCCCCCS(=O)(=O)C[C@@H]1O[C@@H](O[C@@H]2[C@@H](O)[C@H](O[C@@H]3O[C@@H](CN)[C@H](O)[C@@H](O)[C@@H]3N)[C@@H](N)C[C@H]2N)[C@@H](O)[C@H](N)[C@H]1O` [Compound 4d] was at most 2 fold dilution.
For the compound `CNC(C)C1CCC(N)C(OC2C(N)CC(N)C(OC3OCC(C)(O)C(NC)C3O)C2O)O1` (stereo not shown) [GEN, gentamicin], the safe serum concentration in data set [14] is 30 to 40 µg/mL. For the same compound, in data set [15], the “concentration displaying antifungal activity (antifungal MIC)” value is 64 µg/mL.
`NC[C@H]1O[C@H](O[C@H]2[C@H](O)[C@@H](O[C@H]3O[C@H](CO)[C@@H](O)[C@H](N)[C@H]3O)[C@H](N)C[C@@H]2N)[C@H](O)[C@@H](O)[C@@H]1O` [KANA, kanamycin A]: the MIC was 8 to 16 µg/mL (≈ 16.5 to 33 µM) in data set [16], 16 to 32 µg/mL (≈ 33 to 66 µM) in [17] and over 128 µg/mL in data set [18].
Take `NC[C@H]1O[C@H](O[C@H]2[C@H](O)[C@@H](O[C@H]3O[C@H](CO)[C@@H](O)[C@H](N)[C@H]3O)[C@H](N)C[C@@H]2N)[C@H](N)[C@@H](O)[C@@H]1O` [KANB, kanamycin B, reference compound]: the MIC in [19] is at most 16 µg/mL. Further, in data set [13], the “modification by three AACs used simultaneously (TLC)” value is recorded as “converted to a diacetylated adduct”. In data set [13] (individually subjected to AAC(3), AAC(2′), or AAC(6′) overnight), the “modification by a single AAC (TLC)” value is “completely converted to its corresponding monoacetylated product”. Further, the toxicity entry in data set [1] and in data set [2] was “little to no toxicity” throughout. For the same compound, in data set [3], the hemolysis entry is “little to no hemolysis”.
Turning to `NC[C@@H]1O[C@H](O[C@H]2[C@@H](O)[C@H](O[C@@H]3[C@@H](O)[C@H](N)C[C@H](N)[C@H]3O[C@H]3O[C@H](CN)[C@@H](O)[C@H](O)[C@H]3N)O[C@@H]2CO)[C@H](N)[C@@H](O)[C@@H]1O` [NEO, neomycin B], the “concentration displaying antifungal activity (antifungal MIC)” value in data set [15] was 64 µg/mL.
On to `NC[C@@H]1O[C@H](O[C@H]2[C@@H](O)[C@H](O[C@@H]3[C@@H](O)[C@H](N)C[C@H](N)[C@H]3O[C@H]3O[C@H](CO)[C@@H](O)[C@H](O)[C@H]3N)O[C@@H]2CO)[C@H](N)[C@@H](O)[C@@H]1O` [PAR, paromomycin], for which the safe serum concentration in data set [14] is 30 to 40 µg/mL. Further, the “concentration displaying antifungal activity (antifungal MIC)” value in data set [15] was 64 µg/mL.
As for `CC[C@@H]([C@H](C)O)n1ncn(-c2ccc(N3CCN(c4ccc(OC[C@@H]5CO[C@@](Cn6cncn6)(c6ccc(F)cc6F)C5)cc4)CC3)cc2)c1=O` [POS, posaconazole, reference compound], the “reduction of the MIC values of POS” value in data set [8] (in the presence of 3c) was 16–64 fold; in data set [8] (in the presence of 3d) it was 16–32 fold.
Regarding `[H]/N=C(/N)N[C@H]1[C@H](O)[C@@H](O)[C@H](O[C@@H]2O[C@@H](C)[C@](O)(C=O)[C@H]2O[C@@H]2O[C@@H](CO)[C@H](O)[C@@H](O)[C@@H]2NC)[C@@H](N/C(N)=N\[H])[C@@H]1O` [STR, streptomycin], in [14], the safe serum concentration was 30 to 40 µg/mL. Besides, the “concentration displaying antifungal activity (antifungal MIC)” value in [15] is 64 µg/mL.
